The source made the active and inactive calls.
Assays:
Type in all cases: functional, organism-based
Mus musculus [1] = assay: Upregulation of Muc-5 mRNA expression in ob/ob mouse ileum at 3 mg/kg administered daily via oral gavage for 31 days by RNA-seq analysis
Mus musculus [2] = assay: Hypolipidemic activity in ob/ob mouse assessed as decrease in liver triglyceride levels at 0.3 to 3 mg/kg administered daily via oral gavage for 31 days
Mus musculus [3] = assay: Hypolipidemic activity in ob/ob mouse assessed as decrease in macrosteatosis at 3 mg/kg administered daily via oral gavage for 31 days by hematoxylin-eosin staining-based microscopic method
Procedure, shortened: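 Male ob/ob mice dosed by gavage (soybean vehicle); liver and abdominal white adipose tissue fixed in 10% formaldehyde-PBS pH 7.4, paraffin-embedded, sectioned, stained with H&E, Oil Red O or sirius red, and examined by light microscopy.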

Measured: Activity

CC(C)=CCC/C(C)=C/CCC1=C[C@H](c2ccc(C(C)(C)C)cc2)OC1=O
active: all assays above
